From ChEMBL document CHEMBL4665666, “Discovery and characterization of trypanocidal cysteine protease inhibitors from the 'malaria box'” (Eur J Med Chem, 2019) come the findings set out here.

The target of test [1] is Rhodesain (Trypanosoma brucei rhodesiense) (UniProt Q95PM0). Briefly: Inhibition of recombinant Trypanosoma brucei rhodesain expressed in Pichia pastoris at 5 uM using Z-FR-AMC as substrate and measured at 12 sec interval for 5 mins without preincubation by fluorimetric analysis relative to control. In outline: (§1)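 Recombinant rhodesain or cruzain (1 nM) in 0.1 M sodium acetate pH 5.5, 0.01% Triton X-100, 1 mM β-mercaptoethanol. Compound at a single concentration, either without or after 10 min enzyme pre-incubation. Inhibition is relative to DMSO, with E-64 as positive control. Done in duplicate (primary screen) or triplicate.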

The target of test [2] is Cruzipain (Trypanosoma cruzi) (UniProt P25779). Description: Inhibition of recombinant Trypanosoma cruzi cruzain at 2.5 uM using Z-FR-AMC as substrate preincubated for 10 mins followed by substrate addition and measured at 12 sec interval for 5 mins by fluorimetric analysis relative to control. Conditions: time 15.0 min. In outline: (§2)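 Recombinant rhodesain or cruzain (1 nM) in 0.1 M sodium acetate pH 5.5, 0.01% Triton X-100, 1 mM β-mercaptoethanol. Compound at a single concentration, either without or after 10 min enzyme pre-incubation. Z-FR-AMC 2.5 µM, read at 340/440 nm every 12 s for 5 min. Inhibition is relative to DMSO, with E-64 as positive control. Done in duplicate (primary screen) or triplicate.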

The target is the same in test [3]. Briefly: Inhibition of recombinant Trypanosoma cruzi cruzain at 5 uM using Z-FR-AMC as substrate and measured at 12 sec interval for 5 mins without preincubation by fluorimetric analysis relative to control. In outline:
as §1

A further test deals with Trypanosoma cruzi. Description: Trypanocidal activity against Trypanosoma cruzi Tulahuen C4 assessed as reduction in parasite viability. Type of test: functional, organism-based.
Test [4] deals with Cruzipain (Trypanosoma cruzi) (UniProt P25779). Description: Inhibition of recombinant Trypanosoma cruzi cruzain at 2.5 uM using Z-FR-AMC as substrate and measured at 12 sec interval for 5 mins without preincubation by fluorimetric analysis relative to control. The method, boiled down:
as §2

The subject of test [5] is Trypanosoma brucei brucei. Description: Trypanocidal activity against Trypanosoma brucei brucei Squib 427 assessed as reduction in parasite viability. Type of test: functional, organism-based.
In test [6] the target is Rhodesain (Trypanosoma brucei rhodesiense) (UniProt Q95PM0). Briefly: Inhibition of recombinant Trypanosoma brucei rhodesain expressed in Pichia pastoris at 2.5 uM using Z-FR-AMC as substrate and measured at 12 sec interval for 5 mins without preincubation by fluorimetric analysis relative to control. In outline: (§3)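 Run with no pre-incubation or with 10 min enzyme-compound pre-incubation. Fluorescence read at 340/440 nm. Concentration was set by solubility under assay conditions. Inhibition is against DMSO, with E-64 as positive control; triplicate.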

The target is the same in test [7]. Briefly: Inhibition of recombinant Trypanosoma brucei rhodesain expressed in Pichia pastoris at 5 uM using Z-FR-AMC as substrate preincubated for 10 mins followed by substrate addition and measured at 12 sec interval for 5 mins by fluorimetric analysis relative to control. Particulars: time 15.0 min. The method, boiled down: as §1
Test [8] deals with Trypanosoma brucei rhodesiense. Briefly: Trypanocidal activity against Trypanosoma brucei rhodesiense STI B900 assessed as reduction in parasite viability. In kind it is functional, organism-based.
In test [9] the target is Rhodesain (Trypanosoma brucei rhodesiense) (UniProt Q95PM0). Briefly: Inhibition of recombinant Trypanosoma brucei rhodesain expressed in Pichia pastoris at 2.5 uM using Z-FR-AMC as substrate preincubated for 10 mins followed by substrate addition and measured at 12 sec interval for 5 mins by fluorimetric analysis relative to control. Conditions: time 15.0 min. In outline:
as §3

In test [10] the target is Cruzipain (Trypanosoma cruzi) (UniProt P25779). Description: Inhibition of recombinant Trypanosoma cruzi cruzain at 5 uM using Z-FR-AMC as substrate preincubated for 10 mins followed by substrate addition and measured at 12 sec interval for 5 mins by fluorimetric analysis relative to control. Conditions: time 15.0 min. In outline:
as §1

pIC50: −log10 of the molar value.

Chain of Cruzipain (Trypanosoma cruzi) (P25779 123-467 limits assumed): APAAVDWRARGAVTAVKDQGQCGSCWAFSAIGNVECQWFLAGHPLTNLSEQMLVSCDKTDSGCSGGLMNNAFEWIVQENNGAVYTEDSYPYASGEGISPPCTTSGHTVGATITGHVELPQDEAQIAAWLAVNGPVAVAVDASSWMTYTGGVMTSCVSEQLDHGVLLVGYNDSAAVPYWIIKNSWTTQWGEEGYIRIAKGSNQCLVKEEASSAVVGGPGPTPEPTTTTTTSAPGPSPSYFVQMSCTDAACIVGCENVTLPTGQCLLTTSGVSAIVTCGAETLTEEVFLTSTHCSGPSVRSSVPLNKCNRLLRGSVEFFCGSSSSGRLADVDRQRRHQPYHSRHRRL
Chain of Rhodesain (Trypanosoma brucei rhodesiense) (Q95PM0 1-450): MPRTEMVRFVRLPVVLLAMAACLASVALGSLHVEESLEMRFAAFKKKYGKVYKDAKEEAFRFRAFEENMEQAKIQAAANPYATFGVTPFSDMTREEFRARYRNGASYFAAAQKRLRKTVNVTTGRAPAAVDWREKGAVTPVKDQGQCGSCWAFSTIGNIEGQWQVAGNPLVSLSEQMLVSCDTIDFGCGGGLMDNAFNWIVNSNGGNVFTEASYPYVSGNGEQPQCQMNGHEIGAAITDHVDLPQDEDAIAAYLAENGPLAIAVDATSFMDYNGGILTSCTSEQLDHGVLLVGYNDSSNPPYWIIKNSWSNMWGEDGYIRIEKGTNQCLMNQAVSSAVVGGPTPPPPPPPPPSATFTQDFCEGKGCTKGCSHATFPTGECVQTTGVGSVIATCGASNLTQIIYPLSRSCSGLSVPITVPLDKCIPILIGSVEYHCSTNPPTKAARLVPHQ

Turning to `Cc1ccc(C(=O)c2oc3ccc4c(C)cc(=O)oc4c3c2C)cc1`, the inhibition is 60.4% in test [1]; 11% in test [2]; 53.6% in test [3]; 3% in [4]; 8% in test [6]; 77.1% in test [7]. Also, the inhibition in [9] is 12%; in test [10] it was 69%. The pIC50 (in the test on Trypanosoma cruzi; in test [5]; in test [8]) was 4.49 in each case.
